Assay results taken from ChEMBL document CHEMBL4825703, “Investigation of 3-sulfamoyl coumarins against cancer-related IX and XII isoforms of human carbonic anhydrase as well as cancer cells leads to the discovery of 2-oxo-2H-benzo[h]chromene-3-sulfonamide - A new caspase-activating proapoptotic agent” (Eur J Med Chem, 2021).
Active and inactive are the calls of the source. No cut-off for these calls is given here.

How the values were obtained:
[1] = target: Carbonic anhydrase 9 (Homo sapiens, UniProt Q16790); assay: Inhibition of human carbonic anhydrase 9 assessed as inhibition constant incubated for 15 mins prior to testing by phenol red based stopped-flow CO2 hydration assay
[2] = test system: U-87 MG; assay: Antiproliferative activity against human U-87 MG cells assessed as cell growth inhibition at 30 to 100 uM measured after 24 hrs under CoCl2-induced hypoxic condition by MTT assay; type: functional, cell-based; conditions: U-87MG ATCC, dose 30-100 µM
[3] = test system: U-87 MG; assay: Antiproliferative activity against human U-87 MG cells assessed as cell survival rate at 300 uM measured after 24 hrs under CoCl2-induced hypoxic condition by MTT assay relative to control; type: functional, U-87MG ATCC; conditions: read-out: Survival
In short: (§1)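 MTT end-point assay. MTT (5 mg/mL in PBS) added for 4 h, formazan dissolved in DMSO, absorbance read at 560 nm. Viability given as % of untreated control (100%); mean ± SEM of three experiments.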

[4] = test system: RT-4; assay: Antiproliferative activity against human RT-4 cells assessed as cell survival rate at 100 uM measured after 24 hrs under CoCl2-induced hypoxic condition by MTT assay relative to control; type: functional; conditions: read-out: Survival; in short: as §1
[5] = test system: RT-4; assay: Antiproliferative activity against human RT-4 cells assessed as cell survival rate at 300 uM measured after 24 hrs under CoCl2-induced hypoxic condition by MTT assay relative to control; type: functional; conditions: read-out: Survival; in short: as §1
[6] = test system: A-431; assay: Antiproliferative activity against human A-431 cells assessed as cell survival rate at 100 uM measured after 24 hrs under CoCl2-induced hypoxic condition by MTT assay relative to control; type: functional; conditions: read-out: Survival; in short: as §1
[7] = test system: A-431; assay: Antiproliferative activity against human A-431 cells assessed as cell survival rate at 300 uM measured after 24 hrs under CoCl2-induced hypoxic condition by MTT assay relative to control; type: functional; conditions: read-out: Survival; in short: as §1
[8] = test system: A-431; assay: Antiproliferative activity against human A-431 cells assessed as reduction in cell viability measured after 24 hrs by MTT assay; conditions: A-431, 24 h
[9] = test system: A-431; assay: Antiproliferative activity against human A-431 cells assessed as reduction in cell viability measured after 48 hrs by MTT assay; conditions: A-431, 48 h
[10] = test system: A-431; assay: Antiproliferative activity against human A-431 cells assessed as reduction in cell viability measured after 72 hrs by MTT assay; conditions: A-431, 72 h
[11] = Antiproliferative activity against human WI-26 AV4 cells assessed as reduction in cell viability measured after 24 hrs by MTT assay; conditions: WI-26 AV4, 24 h
[12] = Antiproliferative activity against human WI-26 AV4 cells assessed as reduction in cell viability measured after 48 hrs by MTT assay; conditions: WI-26 AV4, 48 h
[13] = Antiproliferative activity against human WI-26 AV4 cells assessed as reduction in cell viability measured after 72 hrs by MTT assay; conditions: WI26VA4, 72 h
[14] = test system: hTERT-BJ; assay: Cytotoxicity against human TERT-Bj-5ta cells assessed as reduction in cell viability at measured after 24 hrs under CoCl2- induced hypoxic condition by MTT assay; type: cell-based
[15] = test system: hTERT-BJ; assay: Cytotoxicity against human TERT-Bj-5ta cells assessed as reduction in cell viability at 300 uM measured after 24 hrs under CoCl2- induced hypoxic condition by MTT assay relative to control; type: cell-based
[16] = target: Carbonic anhydrase 2 (Homo sapiens, UniProt P00918); assay: Inhibition of human carbonic anhydrase 2 assessed as inhibition constant incubated for 15 mins prior to testing by phenol red based stopped-flow CO2 hydration assay
[17] = test system: A-431; assay: Induction of apoptosis in human A-431 cells assessed as viable cells at 5 uM incubated for 24 hrs by annexin-V/FITC and propidium iodide based staining based flow cytometry (Rvb= 90.70 %); type: functional; conditions: read-out: Activity
[18] = test system: A-431; assay: Induction of apoptosis in human A-431 cells assessed as early apoptotic cells at 5 uM incubated for 24 hrs by annexin-V/FITC and propidium iodide based staining based flow cytometry (Rvb= 6.10 %); type: functional
[19] = test system: A-431; assay: Induction of apoptosis in human A-431 cells assessed as late apoptotic cells at 5 uM incubated for 24 hrs by annexin-V/FITC and propidium iodide based staining based flow cytometry (Rvb= 3.06 %); type: functional
[20] = test system: A-431; assay: Induction of apoptosis in human A-431 cells assessed as dead cells at 5 uM incubated for 24 hrs by annexin-V/FITC and propidium iodide based staining based flow cytometry (Rvb= 0.14 %); type: functional
[21] = test system: A-431; assay: Induction of apoptosis in human A-431 cells assessed as viable cells at 10 uM incubated for 24 hrs by annexin-V/FITC and propidium iodide based staining based flow cytometry (Rvb= 90.70 %); type: functional; conditions: read-out: Activity
[22] = test system: A-431; assay: Induction of apoptosis in human A-431 cells assessed as early apoptotic cells at 10 uM incubated for 24 hrs by annexin-V/FITC and propidium iodide based staining based flow cytometry (Rvb= 6.10 %); type: functional
[23] = test system: A-431; assay: Induction of apoptosis in human A-431 cells assessed as late apoptotic cells at 10 uM incubated for 24 hrs by annexin-V/FITC and propidium iodide based staining based flow cytometry (Rvb= 3.06 %); type: functional
[24] = test system: A-431; assay: Induction of apoptosis in human A-431 cells assessed as dead cells at 10 uM incubated for 24 hrs by annexin-V/FITC and propidium iodide based staining based flow cytometry (Rvb= 0.14 %); type: functional
[25] = test system: A-431; assay: Induction of apoptosis in human A-431 cells assessed as viable cells at 15 uM incubated for 24 hrs by annexin-V/FITC and propidium iodide based staining based flow cytometry (Rvb= 90.70 %); type: functional; conditions: read-out: Activity
[26] = test system: A-431; assay: Induction of apoptosis in human A-431 cells assessed as early apoptotic cells at 15 uM incubated for 24 hrs by annexin-V/FITC and propidium iodide based staining based flow cytometry (Rvb= 6.10 %); type: functional
[27] = test system: A-431; assay: Induction of apoptosis in human A-431 cells assessed as late apoptotic cells at 15 uM incubated for 24 hrs by annexin-V/FITC and propidium iodide based staining based flow cytometry (Rvb= 3.06 %); type: functional
[28] = test system: A-431; assay: Induction of apoptosis in human A-431 cells assessed as dead cells at 15 uM incubated for 24 hrs by annexin-V/FITC and propidium iodide based staining based flow cytometry (Rvb= 0.14 %); type: functional
[29] = test system: A-431; assay: Induction of apoptosis in human A-431 cells assessed as viable cells at 20 uM incubated for 24 hrs by annexin-V/FITC and propidium iodide based staining based flow cytometry (Rvb= 90.70 %); type: functional; conditions: read-out: Activity
[30] = test system: A-431; assay: Induction of apoptosis in human A-431 cells assessed as early apoptotic cells at 20 uM incubated for 24 hrs by annexin-V/FITC and propidium iodide based staining based flow cytometry (Rvb= 6.10 %); type: functional
[31] = test system: A-431; assay: Induction of apoptosis in human A-431 cells assessed as late apoptotic cells at 20 uM incubated for 24 hrs by annexin-V/FITC and propidium iodide based staining based flow cytometry (Rvb= 3.06 %); type: functional
[32] = test system: A-431; assay: Induction of apoptosis in human A-431 cells assessed as dead cells at 20 uM incubated for 24 hrs by annexin-V/FITC and propidium iodide based staining based flow cytometry (Rvb= 0.14 %); type: functional
[33] = test system: A-431; assay: Induction of apoptosis in human A-431 cells assessed as viable cells at 25 uM incubated for 24 hrs by annexin-V/FITC and propidium iodide based staining based flow cytometry (Rvb= 90.70 %); type: functional; conditions: read-out: Activity
[34] = test system: A-431; assay: Induction of apoptosis in human A-431 cells assessed as early apoptotic cells at 25 uM incubated for 24 hrs by annexin-V/FITC and propidium iodide based staining based flow cytometry (Rvb= 6.10 %); type: functional
[35] = test system: A-431; assay: Induction of apoptosis in human A-431 cells assessed as late apoptotic cells at 25 uM incubated for 24 hrs by annexin-V/FITC and propidium iodide based staining based flow cytometry (Rvb= 3.06 %); type: functional
[36] = test system: A-431; assay: Induction of apoptosis in human A-431 cells assessed as dead cells at 25 uM incubated for 24 hrs by annexin-V/FITC and propidium iodide based staining based flow cytometry (Rvb= 0.14 %); type: functional
[37] = test system: A-431; assay: Induction of apoptosis in human A-431 cells assessed as activation of caspase 3/7 measured after 24 hrs by CellEvent caspase 3/7 green detection reagent based assay; type: functional, cell-based
In short: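 Subconfluent cells in 6-well plates exposed to compound (5–25) for 24 h at 37 °C, 5% CO₂. Cells washed in PBS and resuspended at 1 × 10^6/mL. CellEvent caspase-3/7 green reagent added at 4 final, incubated 30 min at 37 °C, then analysed by flow cytometry within 20 min.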

## NS(=O)(=O)c1cc2cc(Cl)cc(Cl)c2oc1=O
[1]
  Ki: 0.518 µM
[2]
  growth inhibition (GI): inactive
[3]
  viability at 300 µM: 54.1%
[4]
  viability at 100 µM: 43.5%
[5]
  viability at 300 µM: 15.1%
[6]
  viability at 100 µM: 38.8%
[7]
  viability at 300 µM: 2.84%
[8]
  IC50: 26.9 µM
[9]
  IC50: 20.3 µM
[10]
  IC50: 35.2 µM
[11]
  IC50: 74 µM
[12]
  IC50: 9.54 µM
[13]
  IC50: 14.3 µM
[14]
  Activity: Non-Toxic

## NS(=O)(=O)c1cc2cc(F)ccc2oc1=O
[1]
  Ki: 0.0326 µM
[2]
  growth inhibition (GI): inactive

## NS(=O)(=O)c1cc2cc([N+](=O)[O-])ccc2oc1=O
[1]
  Ki: 0.148 µM
[2]
  growth inhibition (GI): inactive

## COc1ccc2cc(S(N)(=O)=O)c(=O)oc2c1
[1]
  Ki: 0.0405 µM
[2]
  growth inhibition (GI): inactive

## NS(=O)(=O)c1cc2ccccc2oc1=O
[1]
  Ki: 0.0651 µM
[2]
  growth inhibition (GI): inactive

## COc1cccc2oc(=O)c(S(N)(=O)=O)cc12
[1]
  Ki: 2.98 µM
[2]
  growth inhibition (GI): inactive

## CCOc1cccc2cc(S(N)(=O)=O)c(=O)oc12
[1]
  Ki: 0.0515 µM
[2]
  growth inhibition (GI): inactive
[15]
  Activity: 55.97%

## NS(=O)(=O)c1cc2cc(Cl)ccc2oc1=O
[1]
  Ki: 0.177 µM
[2]
  growth inhibition (GI): inactive
[5]
  viability at 300 µM: 19.7%
[7]
  viability at 300 µM: 36.5%
[8]
  IC50: 51.9 µM
[9]
  IC50: 29.1 µM
[10]
  IC50: 57.8 µM
[11]
  IC50: 89.2 µM
[12]
  IC50: 45.1 µM
[13]
  IC50: 5.87 µM
[14]
  Activity: Non-Toxic

## Cc1ccc2oc(=O)c(S(N)(=O)=O)cc2c1
[1]
  Ki: 0.0474 µM
[2]
  growth inhibition (GI): inactive

## NS(=O)(=O)c1cc2cc(O)ccc2oc1=O
[1]
  Ki: 0.0664 µM
[2]
  growth inhibition (GI): inactive
[15]
  Activity: 65.75%

## NS(=O)(=O)c1cc2c(ccc3ccccc32)oc1=O
[16]
  Ki: > 100 µM
[1]
  Ki: 6.37 µM
[2]
  growth inhibition (GI): inactive
[3]
  viability at 300 µM: 67.9%
[6]
  viability at 100 µM: 73%
[7]
  viability at 300 µM: 23.4%
[8]
  IC50: 9.73 µM
[9]
  IC50: 25.9 µM
[10]
  IC50: 70.1 µM
[11]
  IC50: 41.7 µM
[12]
  IC50: 84.5 µM
[13]
  IC50: > 350 µM
[17]
  viability at 5 µM: 92.8%
[18]
  Activity: 3.89%
[19]
  Activity: 2.79%
[20]
  Activity: 0.48%
[21]
  viability at 10 µM: 88.4%
[22]
  Activity: 9.25%
[23]
  Activity: 1.99%
[24]
  Activity: 0.34%
[25]
  viability at 15 µM: 85.5%
[26]
  Activity: 12.52%
[27]
  Activity: 1.7%
[28]
  Activity: 0.24%
[29]
  viability at 20 µM: 81.2%
[30]
  Activity: 15.93%
[31]
  Activity: 2.65%
[32]
  Activity: 0.25%
[33]
  viability at 25 µM: 78.7%
[34]
  Activity: 18.56%
[35]
  Activity: 2.31%
[36]
  Activity: 0.41%
[37]
  Activity: Dose-Dependent Effect
[14]
  Activity: Non-Toxic

## NS(=O)(=O)c1cc2cc(Br)ccc2oc1=O
[1]
  Ki: 0.317 µM
[2]
  growth inhibition (GI): inactive
[5]
  viability at 300 µM: 19.7%
[7]
  viability at 300 µM: 39.3%
[8]
  IC50: 38.4 µM
[9]
  IC50: 24.7 µM
[10]
  IC50: 49.2 µM
[11]
  IC50: 76.6 µM
[12]
  IC50: 42.1 µM
[13]
  IC50: 21.5 µM
[14]
  Activity: Non-Toxic

## Cc1cc(C)c2cc(S(N)(=O)=O)c(=O)oc2c1
[1]
  Ki: 0.825 µM
[2]
  growth inhibition (GI): inactive

## COc1cccc2cc(S(N)(=O)=O)c(=O)oc12
[1]
  Ki: 0.0879 µM
[2]
  growth inhibition (GI): inactive

## NS(=O)(=O)c1cc2cccc(O)c2oc1=O
[1]
  Ki: 0.0987 µM
[2]
  growth inhibition (GI): inactive
[3]
  viability at 300 µM: 67.7%
[5]
  viability at 300 µM: 19.7%
[15]
  Activity: 54.76%

## NS(=O)(=O)c1cc2cccc(F)c2oc1=O
[1]
  Ki: 0.0411 µM
[2]
  growth inhibition (GI): inactive
[3]
  viability at 300 µM: 57.9%

## COc1ccc2oc(=O)c(S(N)(=O)=O)cc2c1
[1]
  Ki: 0.0581 µM
[2]
  growth inhibition (GI): inactive
[15]
  Activity: 70.97%
